Data as given in ChEMBL document CHEMBL4732249, “Design, synthesis and biological evaluation of 2-aminoquinazolin-4(3H)-one derivatives as potential SARS-CoV-2 and MERS-CoV treatments” (Bioorg Med Chem Lett, 2021).
pIC50: −log10 of the molar value.

Legend:
Vero = assay: Cytotoxicity against African green monkey Vero cells assessed as reduction of cell viability by WST-1 assay; type: cell-based; settings: chlorocebus sabaeus
SARS-CoV-2 = assay: Antiviral activity against SARS-CoV-2 infected in African green monkey Vero cells assessed as inhibition of viral infection by measuring nucleocapsid protein level by immunofluorescence microscopic analysis; type: functional, organism-based; settings: Severe acute respiratory syndrome coronavirus 2, Vero
[1] = Selective index, ratio of CC50 for African green monkey Vero cells to IC50 for SARS-CoV-2 infected in African green monkey Vero cells
[2] = Selective index, ratio of CC50 for African green monkey Vero cells to IC50 for MERS-CoV infected in African green monkey Vero cells
[3] = system: Middle East respiratory syndrome-related coronavirus; assay: Antiviral activity against MERS-CoV infected in African green monkey Vero cells assessed as inhibition of viral infection by measuring reduction in spike protein level by immunofluorescence microscopic analysis; type: functional, organism-based
[4] = Half life in rat at 10 mg/kg, po; type: ADME, organism-based; settings: in vivo
Outline: (§1)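 Rats were dosed orally at 10 mg/kg. Values are the mean of experiments using three rats.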

[5] = Stability in human microsomes assessed as as parent compound remaining after 30 mins; type: ADME, Microsome; settings: read-out: Stabilty
Outline: (§2)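 Liver microsomes from human, mouse and rat were used. The read-out is percent of parent compound remaining after 30 min incubation.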

hERG (KCNH2) = hERG (KCNH2) (Homo sapiens, UniProt Q12809); assay: Inhibition of human ERG at 10 uM relative to control
CYP1A2 = target: T1, CYP1A2 (Homo sapiens, UniProt P05177); assay: Inhibition of CYP1A2 (unknown origin) at 10 uM relative to control; type: ADME
T1 sequence (P05177 whole entry): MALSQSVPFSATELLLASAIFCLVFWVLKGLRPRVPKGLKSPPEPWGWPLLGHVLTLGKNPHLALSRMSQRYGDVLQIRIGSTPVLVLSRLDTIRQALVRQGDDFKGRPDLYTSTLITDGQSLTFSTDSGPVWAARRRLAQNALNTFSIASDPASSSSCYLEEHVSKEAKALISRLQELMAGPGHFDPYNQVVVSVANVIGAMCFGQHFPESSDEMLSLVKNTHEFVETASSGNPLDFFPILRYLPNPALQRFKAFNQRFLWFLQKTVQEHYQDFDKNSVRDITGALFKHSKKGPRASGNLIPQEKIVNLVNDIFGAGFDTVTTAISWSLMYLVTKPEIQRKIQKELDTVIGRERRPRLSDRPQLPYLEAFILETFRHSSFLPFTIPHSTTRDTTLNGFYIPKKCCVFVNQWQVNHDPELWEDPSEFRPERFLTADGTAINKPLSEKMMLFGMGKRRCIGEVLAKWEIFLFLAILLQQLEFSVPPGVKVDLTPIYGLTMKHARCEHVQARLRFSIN

[6] = Cytotoxicity against mouse NIH3T3 cells; type: cell-based
[7] = Volume of distribution at steady state in rat at 5 mg/kg, iv; type: ADME, organism-based; settings: in vivo, read-out: Vdss
[8] = Cytotoxicity against mouse NCTC clone 929 cells; type: cell-based
[9] = Clearance in rat at 5 mg/kg, iv; type: ADME, organism-based; settings: in vivo
[10] = AUC in rat at 5 mg/kg, iv; type: ADME, organism-based; design: dose 5 mg/kg; settings: in vivo
[11] = Protein binding in rat plasma at 5 uM; type: ADME, cell-free
[12] = Tmax in rat at 10 mg/kg, po; type: ADME, organism-based; settings: in vivo; outline: as §1
[13] = Oral bioavailability in rat at 10 mg/kg; type: ADME, organism-based; settings: in vivo
Outline: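 Rats received oral dosing at 10 mg/kg alongside intravenous dosing at 2 mg/kg. Values are the mean of experiments using three rats.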

CYP2D6 = CYP2D6 (Homo sapiens, UniProt P10635); assay: Inhibition of CYP2D6 (unknown origin) at 10 uM relative to control; type: ADME
HFL1 = assay: Cytotoxicity against human HFL-1 cells; type: cell-based
CYP2C9 = CYP2C9 (Homo sapiens, UniProt P11712); assay: Inhibition of CYP2C9 (unknown origin) at 10 uM relative to control; type: ADME
[14] = AUC in rat at 10 mg/kg, po; type: ADME, organism-based; design: dose 10 mg/kg; settings: in vivo; outline: as §1
[15] = Cytotoxicity against CHO-K1 cells; type: cell-based, Cricetulus griseus; settings: chinese hamster
[16] = Stability in mouse microsomes assessed as as parent compound remaining after 30 mins; type: ADME, Microsome; settings: read-out: Stabilty; outline: as §2
CYP3A4 = CYP3A4 (Homo sapiens, UniProt P08684); assay: Inhibition of CYP3A4 (unknown origin) at 10 uM relative to control; type: ADME
CYP2C19 = CYP2C19 (Homo sapiens, UniProt P33261); assay: Inhibition of CYP2C19 (unknown origin) at 10 uM relative to control; type: ADME
[17] = Stability in rat microsomes assessed as as parent compound remaining after 30 mins; type: ADME, Microsome; settings: read-out: Stabilty; outline: as §2
[18] = Half life in rat at 5 mg/kg, iv; type: ADME, organism-based; settings: in vivo

CYP2C19, sequence (P33261 whole entry): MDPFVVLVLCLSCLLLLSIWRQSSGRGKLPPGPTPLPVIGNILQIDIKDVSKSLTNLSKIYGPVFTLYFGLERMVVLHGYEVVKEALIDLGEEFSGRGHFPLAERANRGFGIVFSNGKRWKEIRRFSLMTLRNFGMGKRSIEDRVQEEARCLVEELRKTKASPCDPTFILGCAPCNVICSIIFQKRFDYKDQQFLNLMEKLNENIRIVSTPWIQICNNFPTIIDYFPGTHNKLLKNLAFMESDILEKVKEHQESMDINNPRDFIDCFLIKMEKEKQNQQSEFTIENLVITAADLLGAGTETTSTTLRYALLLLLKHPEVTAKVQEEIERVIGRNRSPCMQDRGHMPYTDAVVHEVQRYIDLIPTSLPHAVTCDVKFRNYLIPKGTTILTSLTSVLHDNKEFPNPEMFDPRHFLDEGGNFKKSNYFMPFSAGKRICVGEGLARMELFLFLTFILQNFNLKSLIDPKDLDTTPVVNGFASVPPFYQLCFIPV
CYP2C9, sequence (P11712 whole entry): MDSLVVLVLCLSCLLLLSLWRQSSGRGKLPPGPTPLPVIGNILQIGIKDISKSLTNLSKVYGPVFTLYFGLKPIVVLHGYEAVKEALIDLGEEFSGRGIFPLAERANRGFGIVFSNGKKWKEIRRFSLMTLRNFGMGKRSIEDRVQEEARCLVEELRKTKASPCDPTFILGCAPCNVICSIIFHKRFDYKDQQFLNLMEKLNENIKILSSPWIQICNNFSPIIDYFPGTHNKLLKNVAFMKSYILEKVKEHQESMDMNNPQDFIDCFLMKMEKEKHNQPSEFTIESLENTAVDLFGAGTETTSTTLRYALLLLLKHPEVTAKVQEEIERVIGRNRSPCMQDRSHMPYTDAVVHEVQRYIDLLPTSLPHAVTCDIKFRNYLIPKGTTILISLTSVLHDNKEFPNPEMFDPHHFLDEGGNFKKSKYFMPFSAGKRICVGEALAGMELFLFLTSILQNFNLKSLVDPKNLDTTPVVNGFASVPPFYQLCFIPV
CYP2D6, sequence (P10635 whole entry): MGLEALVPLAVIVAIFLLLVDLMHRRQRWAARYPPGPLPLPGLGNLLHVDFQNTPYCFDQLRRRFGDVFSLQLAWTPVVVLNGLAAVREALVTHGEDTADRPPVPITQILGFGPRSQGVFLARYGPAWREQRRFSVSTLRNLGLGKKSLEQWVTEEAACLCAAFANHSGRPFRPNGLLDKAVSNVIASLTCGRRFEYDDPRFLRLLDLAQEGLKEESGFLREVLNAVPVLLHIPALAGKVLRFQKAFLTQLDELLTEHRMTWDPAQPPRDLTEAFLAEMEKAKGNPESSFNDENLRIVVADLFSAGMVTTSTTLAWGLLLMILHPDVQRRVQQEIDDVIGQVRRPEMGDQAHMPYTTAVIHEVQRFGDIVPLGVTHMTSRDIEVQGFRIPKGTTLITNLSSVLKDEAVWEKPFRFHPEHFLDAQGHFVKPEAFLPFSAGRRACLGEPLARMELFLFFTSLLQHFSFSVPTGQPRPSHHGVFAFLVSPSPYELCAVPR
CYP3A4, sequence (P08684 whole entry): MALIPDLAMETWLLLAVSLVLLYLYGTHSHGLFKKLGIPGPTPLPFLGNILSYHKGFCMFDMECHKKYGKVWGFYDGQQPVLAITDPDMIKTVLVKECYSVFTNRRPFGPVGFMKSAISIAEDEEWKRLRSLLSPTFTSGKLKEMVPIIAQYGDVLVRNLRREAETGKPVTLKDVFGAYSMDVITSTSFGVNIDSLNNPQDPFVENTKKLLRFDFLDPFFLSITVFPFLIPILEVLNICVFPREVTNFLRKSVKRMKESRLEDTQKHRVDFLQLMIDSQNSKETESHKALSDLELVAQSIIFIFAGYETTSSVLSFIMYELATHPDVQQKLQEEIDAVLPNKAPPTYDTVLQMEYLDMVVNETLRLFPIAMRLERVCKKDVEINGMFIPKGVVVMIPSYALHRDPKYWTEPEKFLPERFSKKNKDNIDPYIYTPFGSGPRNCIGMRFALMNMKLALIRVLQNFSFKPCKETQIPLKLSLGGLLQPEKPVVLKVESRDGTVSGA
hERG (KCNH2), sequence (Q12809 whole entry): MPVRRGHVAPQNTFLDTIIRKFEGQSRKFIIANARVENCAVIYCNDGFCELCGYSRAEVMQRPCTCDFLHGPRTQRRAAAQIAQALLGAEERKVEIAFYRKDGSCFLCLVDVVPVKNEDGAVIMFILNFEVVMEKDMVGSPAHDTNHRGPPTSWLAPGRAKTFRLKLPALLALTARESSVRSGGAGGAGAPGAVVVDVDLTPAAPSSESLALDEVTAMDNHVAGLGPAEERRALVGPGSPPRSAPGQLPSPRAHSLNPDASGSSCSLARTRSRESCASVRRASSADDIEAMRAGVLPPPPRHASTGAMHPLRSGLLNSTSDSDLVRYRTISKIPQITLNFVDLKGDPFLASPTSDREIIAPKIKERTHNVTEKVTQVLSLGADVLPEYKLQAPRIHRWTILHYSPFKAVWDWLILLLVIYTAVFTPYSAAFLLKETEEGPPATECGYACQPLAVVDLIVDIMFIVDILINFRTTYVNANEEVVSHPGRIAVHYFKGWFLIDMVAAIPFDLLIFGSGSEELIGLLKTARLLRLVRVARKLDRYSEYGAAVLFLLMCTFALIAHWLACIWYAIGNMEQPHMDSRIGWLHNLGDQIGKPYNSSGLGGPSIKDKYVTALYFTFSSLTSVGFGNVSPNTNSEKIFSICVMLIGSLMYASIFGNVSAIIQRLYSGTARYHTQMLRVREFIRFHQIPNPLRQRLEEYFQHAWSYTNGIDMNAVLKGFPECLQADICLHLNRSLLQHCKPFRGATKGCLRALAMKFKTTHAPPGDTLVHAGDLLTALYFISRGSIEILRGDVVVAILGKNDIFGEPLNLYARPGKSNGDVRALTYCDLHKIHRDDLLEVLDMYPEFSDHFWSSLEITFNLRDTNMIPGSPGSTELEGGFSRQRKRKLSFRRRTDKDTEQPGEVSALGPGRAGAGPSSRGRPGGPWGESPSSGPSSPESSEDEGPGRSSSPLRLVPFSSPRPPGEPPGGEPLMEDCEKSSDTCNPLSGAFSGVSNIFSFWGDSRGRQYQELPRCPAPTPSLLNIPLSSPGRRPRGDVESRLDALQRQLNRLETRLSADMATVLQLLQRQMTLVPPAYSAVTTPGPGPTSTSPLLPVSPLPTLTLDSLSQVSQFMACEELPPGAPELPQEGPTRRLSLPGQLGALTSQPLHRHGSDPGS

For `O=c1[nH]c(Nc2ccccc2F)nc2cc(Cl)ccc12`, the CC50 (Vero) was greater than 25 µM, the pIC50 (SARS-CoV-2) was less than 4.60 and the “Ratio CC50/IC50” value [1] was 1.
In the case of `O=c1[nH]c(Nc2cccc(O)c2)nc2cc(Cl)ccc12`, the CC50 (Vero) was greater than 25 µM, the pIC50 (SARS-CoV-2) was less than 4.60 and the “Ratio CC50/IC50” value [1] was 1.
In the case of `Cc1cc(C)c2nc(Nc3cc(Cl)cc(Cl)c3)[nH]c(=O)c2c1`, the CC50 (Vero) was greater than 25 µM, the pIC50 (SARS-CoV-2) was less than 4.60 and the “Ratio CC50/IC50” value [1] was 1.
In the case of `O=c1[nH]c(Nc2cc(Cl)cc(Cl)c2)nc2cc(O)ccc12`, the CC50 (Vero) was greater than 25 µM, the pIC50 (SARS-CoV-2) was less than 4.60 and the “Ratio CC50/IC50” value [1] was 1.
With `Nc1ccc2c(=O)[nH]c(Nc3cc(Cl)cc(Cl)c3)nc2c1` the CC50 (Vero) was greater than 25 µM, the pIC50 (SARS-CoV-2) was less than 4.60 and the “Ratio CC50/IC50” value [1] was 1.
In the case of `O=c1[nH]c(Nc2cc(F)cc(F)c2)nc2c(Cl)ccc(Cl)c12`, the “Ratio CC50/IC50” value [2] was 31, the CC50 (Vero) was greater than 25 µM and the pIC50 (SARS-CoV-2) was 6.48. For the same compound, the pIC50 [3] was 6.10 and the “Ratio CC50/IC50” value [1] was 76.
In the case of `O=c1[nH]c(Nc2cccc(F)c2)nc2cc(Cl)ccc12`, the CC50 (Vero) was greater than 25 µM, the pIC50 (SARS-CoV-2) was 5.85 and the “Ratio CC50/IC50” value [1] was 18.
For `O=c1[nH]c(Nc2cc(Cl)cc(Cl)c2)nc2cccc(O)c12`, the “Ratio CC50/IC50” value [2] was 25, the half-life [4] was 42 h and the remaining at 0.5 h [5] was 55%. For the same compound, the inhibition at 10 µM (hERG (KCNH2)) was 28%, the inhibition at 10 µM (CYP1A2) was 65% and the CC50 [6] was 60 µM. The Vd [7] was 6.8 L/kg, the CC50 [8] was 27 µM and the clearance [9] was 11.2 mL/min/kg. The AUC [10] was 6500 ng·h/mL, the PPB [11] was 97% and the CC50 (Vero) was greater than 25 µM. For the same compound, the Tmax [12] was 1 h, the bioavailability [13] was 7.8% and the inhibition at 10 µM (CYP2D6) was 46%. The pIC50 (SARS-CoV-2) was 6.82, the CC50 (HFL1) was 9.6 µM and the pIC50 [3] was 5.99. The inhibition at 10 µM (CYP2C9) was 34%, the AUC [14] was 1010 ng·h/mL and the CC50 [15] was 28 µM. For the same compound, the remaining at 0.5 h [16] was 42%, the inhibition at 10 µM (CYP3A4) was 65% and the “Ratio CC50/IC50” value [1] was 168. For the same compound, the inhibition at 10 µM (CYP2C19) was 12%, the remaining at 0.5 h [17] was 54% and the half-life [18] was 9.2 h.
With `O=c1[nH]c(Nc2cc(O)cc(O)c2)nc2cc(Cl)ccc12` the CC50 (Vero) was greater than 25 µM, the pIC50 (SARS-CoV-2) was less than 4.60 and the “Ratio CC50/IC50” value [1] was 1.
With `O=c1[nH]c(Nc2cc(Cl)cc(Cl)c2)nc2cc(N3CCOCC3)ccc12` the CC50 (Vero) was greater than 25 µM, the pIC50 (SARS-CoV-2) was less than 4.60 and the “Ratio CC50/IC50” value [1] was 1.
For `O=c1[nH]c(N2CCCCC2)nc2cc(Cl)ccc12`, the CC50 (Vero) was greater than 25 µM, the pIC50 (SARS-CoV-2) was less than 4.60 and the “Ratio CC50/IC50” value [1] was 1.
For `O=c1[nH]c(Nc2cc(F)cc(F)c2)nc2cc(O)ccc12`, the CC50 (Vero) was greater than 25 µM, the pIC50 (SARS-CoV-2) was less than 4.60 and the “Ratio CC50/IC50” value [1] was 1.
For `O=c1[nH]c(Nc2cccc(C(F)(F)F)c2)nc2cc(Cl)ccc12`, the CC50 (Vero) was greater than 25 µM, the pIC50 (SARS-CoV-2) was 6.17 and the “Ratio CC50/IC50” value [1] was 37.
For `COc1cccc2nc(Nc3cc(Cl)cc(Cl)c3)[nH]c(=O)c12`, the CC50 (Vero) was greater than 25 µM, the pIC50 (SARS-CoV-2) was less than 4.60 and the “Ratio CC50/IC50” value [1] was 1.
For `O=c1[nH]c(Nc2cc(Cl)cc(Cl)c2)nc2c(Cl)ccc(Cl)c12`, the “Ratio CC50/IC50” value [2] was 42, the CC50 (Vero) was greater than 25 µM and the pIC50 (SARS-CoV-2) was 6.46. For the same compound, the pIC50 [3] was 6.21 and the “Ratio CC50/IC50” value [1] was 71.
With `N#Cc1cccc(Nc2nc3cc(Cl)ccc3c(=O)[nH]2)c1` the CC50 (Vero) was greater than 25 µM, the pIC50 (SARS-CoV-2) was 5.77 and the “Ratio CC50/IC50” value [1] was 15.
For `COc1cccc(Nc2nc3cc(Cl)ccc3c(=O)[nH]2)c1`, the CC50 (Vero) was greater than 25 µM, the pIC50 (SARS-CoV-2) was 4.96 and the “Ratio CC50/IC50” value [1] was 2.3.
For `Nc1ccc2c(=O)[nH]c(Nc3cc(F)cc(F)c3)nc2c1`, the CC50 (Vero) was greater than 25 µM, the pIC50 (SARS-CoV-2) was less than 4.60 and the “Ratio CC50/IC50” value [1] was 1.
For `O=c1[nH]c(Nc2cc(Cl)cc(Cl)c2)nc2c(Cl)c(Cl)ccc12`, the “Ratio CC50/IC50” value [2] was 31, the CC50 (Vero) was greater than 25 µM and the pIC50 (SARS-CoV-2) was 6.62. The pIC50 [3] was 6.06 and the “Ratio CC50/IC50” value [1] was 103.
